# Measured values taken from ChEMBL document CHEMBL1287754, “28-nor-oleanane-type triterpene saponins from Camellia japonica and their inhibitory activity on LPS-induced NO production in macrophage RAW264.7 cells” (Bioorg Med Chem Lett, 2010).
# pIC50: −log10 of the molar value.
# Assays:
# [1] = system: RAW264.7; assay: Cytotoxicity against mouse RAW264.7 cells assessed as cell viability at 50 uM after 24 hrs by MTT assay; format: cell-based; settings: raw264.7, 24 h
# [2] = system: RAW264.7; assay: Cytotoxicity against LPS-stimulated mouse RAW264.7 cells assessed as cell viability at 50 uM after 24 hrs by MTT assay; format: cell-based; settings: raw264.7, 24 h
# [3] = system: RAW264.7; assay: Antiinflammatory activity in mouse RAW264.7 cells assessed as inhibition of LPS-induced nitric oxide production after 24 hrs by Griess reaction; format: functional, cell-based; settings: RAW264.7, 24 h
# Procedure, shortened: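 LPS-stimulated RAW264.7 macrophages; nitrite, the stable NO metabolite, quantified by Griess reaction in harvested culture medium. IC50 is the molar concentration giving 50% inhibition of NO production relative to vehicle control.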
SMILES,Activity [1],Activity [2],pIC50 [3]
CC(=O)O[C@H]1[C@@H](O)[C@H](O)[C@@H](O[C@H]2[C@H](O[C@H]3CC[C@@]4(C)C(CC[C@]5(C)[C@@H]4CC=C4[C@@H]6CC(C)(C)CC[C@]6(O)C(=O)C[C@]45C)C3(C)C)O[C@H](C(=O)O)[C@@H](O)[C@@H]2O[C@@H]2O[C@H](CO)[C@H](O)[C@H](O)[C@H]2O[C@@H]2OC[C@@H](O)[C@H](O)[C@H]2O)O[C@H]1CO (some centres undefined) [CAMELLIOSIDE F],Non-toxic,Non-toxic,4.94
CC1CCN=C(N)S1 (centres undefined),,,7.66
CC1(C)CC[C@]2(O)C(=O)C[C@]3(C)C(=CC[C@@H]4[C@@]5(C)CC[C@H](O[C@@H]6O[C@H](C(=O)O)[C@@H](O)[C@H](O[C@@H]7O[C@H](CO)[C@H](O)[C@H](O)[C@H]7O[C@@H]7OC[C@@H](O)[C@H](O)[C@H]7O)[C@H]6O[C@H]6O[C@@H](CO)[C@@H](O)[C@@H](O)[C@@H]6O)C(C)(C)C5CC[C@]43C)[C@@H]2C1 (some centres undefined) [CAMELLIOSIDE E],Non-toxic,Non-toxic,4.74
CC(=O)O[C@H]1[C@@H](O)[C@H](O)[C@@H](O[C@H]2[C@H](O[C@H]3CC[C@@]4(C)C(CC[C@]5(C)[C@@H]4CC=C4[C@@H]6CC(C)(C)CC[C@]6(O)C(=O)C[C@]45C)C3(C)C)O[C@H](C(=O)O)[C@@H](O)[C@@H]2O[C@@H]2O[C@H](CO)[C@H](O)[C@H](O)[C@H]2O[C@@H]2O[C@H](CO)[C@@H](O)[C@H](O)[C@H]2O)O[C@H]1CO (some centres undefined) [CAMELLIOSIDE],Non-toxic,Non-toxic,5.30
CC1(C)CC[C@]2(O)C(=O)C[C@]3(C)C(=CC[C@@H]4[C@@]5(C)CC[C@H](O[C@@H]6O[C@H](C(=O)O)[C@@H](O)[C@H](O[C@@H]7O[C@H](CO)[C@H](O)[C@H](O)[C@H]7O[C@@H]7O[C@H](CO)[C@@H](O)[C@H](O)[C@H]7O)[C@H]6O[C@H]6O[C@@H](CO)[C@@H](O)[C@@H](O)[C@@H]6O)C(C)(C)C5CC[C@]43C)[C@@H]2C1 (some centres undefined) [CAMELLIOSIDE A],Non-toxic,Non-toxic,5.02
COC(=O)[C@H]1O[C@@H](O[C@H]2CC[C@@]3(C)C(CC[C@]4(C)[C@@H]3CC=C3C5=C(CCC(C)(C)C5)C(=O)C[C@]34C)C2(C)C)[C@H](O[C@H]2O[C@@H](CO)[C@@H](O)[C@@H](O)[C@@H]2O)[C@@H](O[C@@H]2O[C@H](CO)[C@H](O)[C@H](O)[C@H]2O[C@@H]2OC[C@@H](O)[C@H](O)[C@H]2O)[C@@H]1O (some centres undefined) [CAMELLIOSIDE H],Non-toxic,Non-toxic,4.80
COC(=O)[C@H]1O[C@@H](O[C@H]2CC[C@@]3(C)C(CC[C@]4(C)[C@@H]3CC=C3[C@@H]5CC(C)(C)CC[C@]5(O)C(=O)C[C@]34C)C2(C)C)[C@H](O[C@H]2O[C@@H](CO)[C@@H](O)[C@@H](O)[C@@H]2O)[C@@H](O[C@@H]2O[C@H](CO)[C@H](O)[C@H](O)[C@H]2O[C@@H]2OC[C@@H](O)[C@H](O)[C@H]2O)[C@@H]1O (some centres undefined) [CAMELLIOSIDE G],Non-toxic,Non-toxic,5.29
